Assay results published in ChEMBL document CHEMBL1128354, “Fluorenylalkanoic and benzoic acids as novel inhibitors of cell adhesion processes in leukocytes” (J Med Chem, 1995).

Legend:
[1] = species: Homo sapiens; assay: In vitro ability to inhibit the adhesion of neutrophil activated by tumor necrosis factor (alpha-TNF) to serum-coated plastic wells.; format: functional, organism-based
Method in brief: (§1)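 Human blood PMN, isolated and RBC-lysed, at 4×10^6/mL were preincubated with compound (from 100× DMSO stocks) for 10 min at 37 °C in wells coated with 10% pooled human serum. TNF-α was then added to 0.6 nM and adherence run for 20 min. Adherent cells quantitated by BCA protein assay. Seven dilutions in duplicate gave IC50, averaged over at least three experiments ± SEM.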

[2] = (§2) LD50 value for polymorphonuclear granulocytes was determined; format: ADME; conditions: human, read-out: LD50 (the source's name)
Method in brief: (§3)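 Viability read-out for LD50: human PMN (isolated from heparinised blood of unmedicated volunteers) or endothelial cell suspension in phenol red-free medium, with compound, incubated in serum-coated wells for 30 min at 37 °C. Calcein AM (added as 2 μM solution in HBSS++) for a further 30 min. Fluorescence read at ex/em 485/535 nm from live-cell esterase cleavage.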

[3] = species: Homo sapiens; assay: In vitro ability to inhibit the adhesion of neutrophil activated by platelet activating factor (PAF) to serum-coated plastic wells was determined; format: functional
Method in brief: as §1, with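 “PAF” for “TNF-α”, “1 μM” for “0.6 nM”, “10” for “20”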

[4] = LD50 value for endothelial cells was determined; format: ADME, cell-based, Endothelial cell; conditions: human, read-out: LD50 (the source's name); method in brief: as §3
[5] = In vitro ability to inhibit adherence of activated polymorphonuclear granulocytes to endothelial cells using IFN gamma-(HUVEC) assay was determined; conditions: Homo sapiens
[6] = as §2; format: functional; conditions: Homo sapiens; read-out: LD50 (the source's name); method in brief: as §3

Question: Which IC50 [1] does the source give for `CC(C)C[C@H](NC(=O)OCC1c2ccccc2-c2ccccc21)C(=O)O` here?
Answer: 78 µM

Question: For `O=C(Nc1ccccc1C(=O)O)OC1c2ccccc2-c2ccccc21`, which IC50 [1] is on record?
Answer: 19 µM

Question: With `O=C(O)c1ccc(OCCCCC2c3cc(Cl)ccc3-c3ccc(Cl)cc32)cc1` as the molecule, how does the IC50 [1] read?
Answer: 8.1 µM

Question: For `O=C(O)c1ccc(CC2c3cc(Cl)ccc3-c3ccc(Cl)cc32)cc1`, which IC50 [1] is on record?
Answer: 29.1 µM

Question: For `O=C(O)CCCC1c2ccccc2-c2ccccc21`, which IC50 [1] is on record?
Answer: 97 µM

Question: For `O=C(O)C1c2ccccc2-c2ccccc21`, which IC50 [1] is on record?
Answer: > 200 µM

Question: With `O=C(O)c1cccc(OCCCC2c3ccccc3-c3ccccc32)c1` as the molecule, how does the IC50 [1] read?
Answer: 13.8 µM

Question: For `O=C(O)c1cccc(OCCCCCC2c3ccccc3-c3ccccc32)c1`, which IC50 [1] is on record?
Answer: 5.23 µM

Question: For `O=C(O)c1ccc(CC2c3ccccc3-c3ccccc32)cc1`, which CC50 [2] is on record?
Answer: 306 µM

Question: And the IC50 [1]?
Answer: 27.6 µM

Question: And the IC50 [3]?
Answer: 17.8 µM

Question: What about the CC50 [4] of the same molecule?
Answer: > 1000 µM

Question: What about the IC50 [5] of the same molecule?
Answer: 91.2 µM

Question: With `CC(C)(C)c1ccc2c(c1)C(Cc1ccc(C(=O)O)cc1)c1cc(C(C)(C)C)ccc1-2` as the molecule, how does the IC50 [1] read?
Answer: > 200 µM

Question: With `O=C(N[C@@H](Cc1ccccc1)C(=O)O)OCC1c2ccccc2-c2ccccc21` as the molecule, how does the IC50 [1] read?
Answer: 58 µM

Question: For `O=C(O)c1ccccc1OCCC1c2ccccc2-c2ccccc21`, which IC50 [1] is on record?
Answer: 73.3 µM

Question: For `O=C(O)CCCCC1c2ccccc2-c2ccccc21`, which IC50 [1] is on record?
Answer: 87 µM

Question: For `Cc1ccc2c(c1)C(COC(=O)N[C@@H](CC(C)C)C(=O)O)c1cc(C)ccc1-2`, which CC50 [2] is on record?
Answer: 343 µM

Question: What about the IC50 [1] of the same molecule?
Answer: 41.7 µM

Question: And the IC50 [3]?
Answer: 31.7 µM

Question: And the CC50 [4]?
Answer: 354 µM

Question: And the IC50 [5]?
Answer: 117 µM

Question: For `O=C(O)c1ccccc1OCCCCCC1c2ccccc2-c2ccccc21`, which IC50 [1] is on record?
Answer: 15.8 µM

Question: Which CC50 [2] does the source give for `O=C(O)c1ccc(OCCCCC2c3ccccc3-c3ccccc32)cc1` here?
Answer: 113 µM

Question: What about the IC50 [1] of the same molecule?
Answer: 7.53 µM

Question: What about the IC50 [3] of the same molecule?
Answer: 5.2 µM

Question: What about the CC50 [4] of the same molecule?
Answer: > 1000 µM

Question: And the IC50 [5]?
Answer: 19.8 µM

Question: For `O=C(O)CCCCCCCCCC1c2ccccc2-c2ccccc21`, which IC50 [1] is on record?
Answer: 11.6 µM

Question: Which IC50 [1] does the source give for `O=C(Nc1ccc(C(=O)O)cc1)OCCC1c2ccccc2-c2ccccc21` here?
Answer: 30 µM

Question: Which IC50 [1] does the source give for `O=C(O)c1cccc(OCCC2c3ccccc3-c3ccccc32)c1` here?
Answer: 31 µM

Question: What does the source list for `O=C(O)c1ccc(OCCCCCC2c3ccccc3-c3ccccc32)cc1`?
Answer: CC50 [2]: 295 µM; IC50 [1]: 7.13 µM; IC50 [3]: 11.7 µM; CC50 [4]: > 1000 µM; IC50 [5]: 48.2 µM

Question: With `O=C(O)c1cccc(OCCCCC2c3ccccc3-c3ccccc32)c1` as the molecule, how does the IC50 [1] read?
Answer: 6.6 µM

Question: Which CC50 [2] does the source give for `O=C(O)c1ccc(OCCCC2c3ccccc3-c3ccccc32)cc1` here?
Answer: 281 µM

Question: What about the IC50 [1] of the same molecule?
Answer: 15.6 µM

Question: What about the IC50 [3] of the same molecule?
Answer: 36.4 µM

Question: And the CC50 [4]?
Answer: > 1000 µM

Question: What about the IC50 [5] of the same molecule?
Answer: 23.2 µM

Question: Which IC50 [1] does the source give for `O=C(O)CCCCCC1c2ccccc2-c2ccccc21` here?
Answer: 55.2 µM

Question: For `O=C(O)CCC1c2ccccc2-c2ccccc21`, which IC50 [1] is on record?
Answer: > 200 µM

Question: Which IC50 [1] does the source give for `O=C(O)CC1c2ccccc2-c2ccccc21` here?
Answer: > 200 µM

Question: For `O=C(O)CCCCCCCC1c2ccccc2-c2ccccc21`, which IC50 [1] is on record?
Answer: 32.2 µM

Question: Which results are given for `O=C(Nc1ccc(C(=O)O)cc1)OCCC1c2cc(Cl)ccc2-c2ccc(Cl)cc21`?
Answer: IC50 [1]: 9.8 µM; IC50 [3]: 17.8 µM; CC50 [6]: 62.5 µM; CC50 [4]: 82.3 µM; IC50 [5]: 26.1 µM

Question: For `CC(C)(C)c1ccc2c(c1)C(CCCCOc1ccc(C(=O)O)cc1)c1cc(C(C)(C)C)ccc1-2`, which IC50 [1] is on record?
Answer: 8 µM

Question: For `O=C(Nc1ccc(C(=O)O)cc1)OCC1c2ccccc2-c2ccccc21`, which IC50 [1] is on record?
Answer: > 500 µM

Question: Which IC50 [1] does the source give for `O=C(O)c1ccccc1OCCCC1c2ccccc2-c2ccccc21` here?
Answer: 55.4 µM

Question: Which IC50 [1] does the source give for `O=C(O)c1ccc(C2c3ccccc3-c3ccccc32)cc1` here?
Answer: 81.6 µM

Question: With `O=C(O)C(CCCCC1c2ccccc2-c2ccccc21)Cc1ccccc1` (stereo unspecified) as the molecule, how does the CC50 [2] read?
Answer: 79 µM

Question: What about the IC50 [1] of the same molecule?
Answer: 6 µM

Question: And the CC50 [4]?
Answer: 72 µM

Question: What about the IC50 [5] of the same molecule?
Answer: 10.2 µM

Question: For `O=C(Nc1ccc(C(=O)O)cc1)OC1c2ccccc2-c2ccccc21`, which IC50 [1] is on record?
Answer: 30 µM

Question: For `O=C(O)c1ccc(OCCC2c3ccccc3-c3ccccc32)cc1`, which IC50 [1] is on record?
Answer: 14 µM
